pIC50: −log10 of the molar value.
Key:
[1] = system: MDA-MB-231; assay: Cytotoxicity against estrogen receptor deficient human MDA-MB-231 cells assessed as LDH release at 10 uM; assay type: functional
How it was run: (§1)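 After compound treatment, LDH was measured with a commercial LDH kit. Result is % cell lysis at 10 μM compound.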

[2] = system: MCF7; assay: Antiproliferative activity against human MCF7 cells expressing estrogen receptor after 72 hrs by MTT assay; assay type: functional, cell-based; conditions: MCF7, 72 h
[3] = system: MDA-MB-231; assay: Antiproliferative activity against estrogen receptor deficient human MDA-MB-231 cells after 72 hrs by MTT assay; assay type: functional, cell-based; conditions: MDA-MB-231, 72 h
How it was run: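 MCF-7 grown in Eagle's MEM with 10% FBS, 2 mM L-glutamine, penicillin/streptomycin and 1% non-essential amino acids; MDA-MB-231 grown in DMEM with 10% FBS, 2 mM L-glutamine and penicillin/streptomycin. Seeded at 2.5 × 10⁴ cells/mL, 24 h at 37 °C. Ethanol-stock compound, 1 nM–100 μM, 72 h, ethanol 1% v/v vehicle. MTT at 1 mg/mL final, 2 h dark, 37 °C, DMSO solubilised. Viability vs untreated control. IC50 is mean of three experiments in triplicate.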

[4] = system: MCF7; assay: Cytotoxicity against human MCF7 cells expressing estrogen receptor assessed as LDH release at 10 uM; assay type: functional; how it was run: as §1

Compound	Activity [1] [%]	pIC50 [2]	pIC50 [3]	Activity [4] [%]
COc1ccc(N2C(=O)CC2c2cc(OC)c(OC)c(OC)c2)cc1O (configuration not stated)	6.6	6.60	6.57	2.3
COc1ccc(C2C(C)C(=O)N2c2cc(OC)c(OC)c(OC)c2)cc1O (configuration not stated)	25	8.00	7.33	15
COc1ccc(C2N(c3cc(OC)c(OC)c(OC)c3)C(=O)C2(C)C)cc1O (configuration not stated)	20	6.89	5.78	12
COc1ccc(N2C(=O)C(C)C2c2cc(OC)c(OC)c(OC)c2)cc1O (configuration not stated)	0	5.53	4.89	17
COc1ccc(N2C(=O)C(C)(C)C2c2cc(OC)c(OC)c(OC)c2)cc1O (configuration not stated)	12.1	5.39	5.50	11.5
COc1cc(N2C(=O)CC2c2ccc(F)cc2)cc(OC)c1OC (configuration not stated)	6.3	4.59	4.59	0
COc1cc(OC)c(C2CC(=O)N2c2cc(OC)c(OC)c(OC)c2)cc1OC (configuration not stated)	0	4.20	4.41	2.2
COc1ccc(C2CC(=O)N2c2cc(OC)c(OC)c(OC)c2)cc1 (configuration not stated)	1.1	7.41	6.68	1.5
COc1ccc(C2C(C)C(=O)N2c2cc(OC)c(OC)c(OC)c2)cc1 (configuration not stated)	4.5	7.33	6.90	5.7
COc1ccc(C2N(c3cc(OC)c(OC)c(OC)c3)C(=O)C2(C)C)cc1 (configuration not stated)	16	6.58	5.94	12
COc1cc(C2CC(=O)N2c2cc(OC)c(OC)c(OC)c2)cc(OC)c1OC (configuration not stated)	0	3.77	4.03	1.9
COc1cc(N2C(=O)CC2c2ccc(OC)c(OC)c2OC)cc(OC)c1OC (configuration not stated)	9	6.51	5.55	8
COc1ccc(C2CC(=O)N2c2cc(OC)c(OC)c(OC)c2)cc1OC (configuration not stated)	15	5.79	6.01	5
COc1ccc(C2C(C)C(=O)N2c2cc(OC)c(OC)c(OC)c2)cc1OC (configuration not stated)	6.1	5.53	5.05	7.5
COc1ccc(C2N(c3cc(OC)c(OC)c(OC)c3)C(=O)C2(C)C)cc1OC (configuration not stated)	12	6.46	5.84	14
COc1cc(N2C(=O)CC2c2cccs2)cc(OC)c1OC (configuration not stated)	15	4.67	4.46	20
COc1ccc2cc(C3CC(=O)N3c3cc(OC)c(OC)c(OC)c3)ccc2c1 (configuration not stated)	18	5.82	4.88	13.5
COc1ccc(C2CC(=S)N2c2cc(OC)c(OC)c(OC)c2)cc1 (configuration not stated)	3	5.95	5.35	16
COc1ccc(C2C(C)C(=S)N2c2cc(OC)c(OC)c(OC)c2)cc1 (configuration not stated)	5.1	6.05	5.03	3.2
COc1ccc(C2N(c3cc(OC)c(OC)c(OC)c3)C(=S)C2(C)C)cc1 (configuration not stated)	8	6.46	5.88	5.5
COc1ccc(/C=C\c2cc(OC)c(OC)c(OC)c2)cc1O [COMBRETASTATIN A4]	4.3	–	–	5.6

Reference: ChEMBL document CHEMBL1629485, “Lead identification of conformationally restricted β-lactam type combretastatin analogues: synthesis, antiproliferative activity and tubulin targeting effects” (Eur J Med Chem, 2010)
